Screening data from PubChem.
A selection: hits, their analogues and other compounds. The true share with any hit is near 1.9%.
LEDGF integ inh: blocks HIV-1 LEDGF/p75-dependent DNA integration. TR-FRET IN-LEDGF/p75 DNA integration, Eu/Cy5. inhibition, % at 3.7 µM. 370,000 tested, 0.64% active. AID 743269;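 active means inhibition above the screen-wide mean plus 3 SD, cut at about 13% in these data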;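 further: signal is the Cy5 over europium emission ratio at 671 and 618 nm; 0% = plate median of compound wells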
NSD2 inh: inhibitors of human histone methyltransferase NSD2; inhibition, % at 12.5 µM; O96028; 310,000 tested, 0.54% active; NSD2 peptide methylation, AlphaScreen, 120 min; in the data active means inhibition above about 50%
Casp6 inh: inhibitors of human caspase-6. 350,000 tested, 0.53% active. purified caspase-6, Z-VEID-R110 cleavage fluorescence. inhibition, % at 12.5 µM;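 active means mean inhibition across replicates at least about 35%, with every replicate also reaching that limit, limit read from the data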;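 further: 0% = median of neutral control wells and 100% = no fluorescence left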
MBD2 inh: inhibitors of human MBD2 binding to methylated oligonucleotide; AID 686964; Q9UBB5; 370,000 tested, 0.31% active; TR-FRET; inhibition, % at 4.4 µM; in the data active means inhibition above about 13%
Target sequence (Q9UBB5 whole entry, looked up): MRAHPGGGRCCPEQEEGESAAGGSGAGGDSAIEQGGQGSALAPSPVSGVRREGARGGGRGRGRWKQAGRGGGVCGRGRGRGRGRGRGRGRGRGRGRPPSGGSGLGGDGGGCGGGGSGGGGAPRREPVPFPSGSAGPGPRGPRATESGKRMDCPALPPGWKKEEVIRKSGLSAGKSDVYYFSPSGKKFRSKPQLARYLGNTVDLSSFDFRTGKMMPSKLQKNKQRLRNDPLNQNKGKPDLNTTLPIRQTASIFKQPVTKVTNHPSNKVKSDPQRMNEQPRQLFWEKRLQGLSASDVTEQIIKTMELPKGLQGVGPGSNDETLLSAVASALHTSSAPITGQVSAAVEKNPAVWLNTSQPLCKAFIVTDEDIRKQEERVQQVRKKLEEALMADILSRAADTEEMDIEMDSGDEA
UHRF1 MBD2 ctr: UHRF1 methyl-DNA binding inhibition; AID 687016; UHRF1 binding to methylated oligo, TR-FRET; 370,000 tested, 0.75% active; inhibition, % at 4.4 µM; Q96T88; in the data active means inhibition above about 21%;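 further: UHRF1 SRA domain binding a hemimethylated CpG hairpin DNA probe; 0% = median of test compound wells and 100% = reference inhibitor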
TDP2 absorb: blocks human TDP2 phosphodiesterase activity. inhibition, % at 12.8 µM. recombinant TDP2, T5PNP hydrolysis, p-nitrophenol absorbance 415 nm. AID 720702. 370,000 tested, 0.34% active;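 active means inhibition above the mean of all tested compounds plus 3 SD, set per campaign, cut at about 25% in these data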;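 further: 0% = DMSO with enzyme and 100% = buffer with substrate but no TDP2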
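Read-out basis: percent inhibition. System: recombinant human TDP2. Buffer or medium: Mg2+-containing Tris-HCl buffer, pH 7.5. Repeats: single replicate. Timing: reaction 2 h, 37 °C. Benchmarks: high control without enzyme, low control DMSO plus TDP2. Probe or stimulus: 5 mM T5PNP. Doses: 12.8 µM only. Measured by: epi absorbance of p-nitrophenol freed from T5PNP by hydrolysis.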
TDP2 confirm: confirmation of human TDP2 inhibitors; shares compounds with TDP2 absorb; recombinant human TDP2, absorbance read-out; inhibition, % at 12.8 µM; 1,100 tested, 22% active; AID 743263; in the data active means inhibition above about 25%;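 further: 0% = vehicle with enzyme and 100% = no enzyme buffer only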
* = called active by the depositor; nt = not tested or not shown.

SMILES	LEDGF integ inh	NSD2 inh	Casp6 inh	MBD2 inh	UHRF1 MBD2 ctr	TDP2 absorb	TDP2 confirm
COc1ccc(/C=N/NC(=O)c2nnn(-c3nonc3N)c2CN(C)c2ccccc2)cc1	1	5	-1	3	0	27*	7
CCc1ccc(OCCOCCN2CCN(C)CC2)cc1	4	-2	-3	-1	-1	32*	20
CC1=NN(c2ccccc2)C(=O)C1N=Nc1ccc(N)cc1 (configuration not stated)	4	47	nt	-5	-7	29*	-1
CC1=NN(c2ccccc2)C(=O)/C1=C\c1ccc(Br)s1	5	2	1	2	0	52*	28*
O=C(N[C@H]1CC[C@@H](CCn2cc(-c3ccccn3)nn2)O[C@@H]1CO)c1ccc(F)cc1	nt	nt	-4	nt	nt	nt	nt
COc1nc(N)c(S(=O)(=O)c2ccccc2C)cc1C#N	3	0	nt	2	-2	4	nt
CC1=NN(c2ccc(N)cc2)C(=O)C1	2	5	5	-6	-1	38*	19
CC(C)(C)n1nnnc1C(c1cccnc1)N1CCOCC1 (configuration not stated)	0	-7	-3	-2	-3	27*	-4
COc1ccc(/C=C2\SC(=S)N(CC(=O)N(C)C3CCS(=O)(=O)C3)C2=O)cc1 (configuration not stated)	2	9	-1	-6	-2	-3	nt
O=C(C[C@H]1CC[C@H]2[C@@H](COC[C@@H](O)CN2CC2CCOCC2)O1)N1CCOCC1	nt	nt	-2	nt	nt	nt	nt
O=C1N(CCS(=O)(=O)c2ccccc2)Cc2ccccc2C[C@@]12N=C(c1ccc(OCCCO)cc1)O[C@H]2c1ccccc1	nt	nt	1	nt	nt	nt	nt
C/C(=N\NC(=O)c1cccc(F)c1)c1ccc(NC(=O)Cc2ccccc2)cc1	-2	-1	0	1	0	7	nt
COCCN(C(=O)COC(=O)Cc1cccc2ccccc12)c1c(N)n(Cc2ccccc2)c(=O)[nH]c1=O	-4	-1	3	2	3	2	nt
COc1cc(CN2CC(C)OC(C)C2)cc(OC)c1 (configuration not stated)	2	0	nt	3	16	24*	4
N#CC1=C(N)Oc2n[nH]c(-c3cccnc3)c2C1c1cc(F)ccc1F (configuration not stated)	2	-1	0	2	-5	52*	-12
COc1cc(OC)c(NC(=O)CCNS(=O)(=O)c2ccc3c(c2)CC(C)N3C(C)=O)cc1Cl (configuration not stated)	1	0	3	3	-3	31*	4
C[C@H](CO)N1C[C@H](C)[C@@H](CN(C)CC2CCCC2)Oc2ncc(Br)cc2C1=O	nt	nt	-1	nt	nt	nt	nt
Cc1[nH]c(C)c(S(=O)(=O)N(C)Cc2ccccc2)c1C(=O)N1CCCC1	3	1	1	-8	-9	28*	-4
CCOC(=O)N1CCN(C2=C(NS(=O)(=O)c3ccc(NC(C)=O)cc3)C(=O)c3ccccc3C2=O)CC1	6	48	19	-8	-2	28*	24
CN(C)CC(=O)N1[C@@H]2c3ccc(-c4ccc(F)cc4)c(=O)n3C[C@@H]2[C@@H](CO)[C@@H]1C(=O)NC1CCCC1	nt	nt	-10	nt	nt	nt	nt
COc1ccc(N2CCN(C(=O)CN(c3ccccc3)S(=O)(=O)c3ccc(OC)cc3)CC2)cc1	3	1	nt	4	-1	3	nt
CCOC(=O)NC(=S)Nc1cccc(NC(=S)NC(=O)OCC)c1	-4	-4	0	-1	0	5	nt
Cc1cc(C(=O)COC(=O)c2ccc(F)cc2)c(C)n1C	-3	-2	1	2	-2	-3	nt
CC1=C(C(=O)OCC(C)C)C2(O)C(=O)c3ccccc3C2(O)N1 (configuration not stated)	-1	4	nt	-8	-7	47*	20
Cc1nnc(N2C(=O)C(=O)/C(=C(/O)c3ccc4c(c3)CC(C)O4)C2c2ccccc2F)s1 (configuration not stated)	-3	0	2	2	2	37*	-5
